Assay results as given in ChEMBL document CHEMBL4673268, “The optimization of a novel selective antagonist for human M muscarinic acetylcholine receptor” (Bioorg Med Chem Lett, 2020).
Active and inactive are the calls of the source. The calls are words filed in the database; no cut-off is given here.

Legend:
[1] = biological target: T1, Muscarinic acetylcholine receptor M2 (Homo sapiens) (UniProt P08172); experiment: Antagonist activity at muscarinic M2 receptor (unknown origin) at 100 uM by acetylcholine titration assay; details: filed as antagonist
T1 sequence (whole entry): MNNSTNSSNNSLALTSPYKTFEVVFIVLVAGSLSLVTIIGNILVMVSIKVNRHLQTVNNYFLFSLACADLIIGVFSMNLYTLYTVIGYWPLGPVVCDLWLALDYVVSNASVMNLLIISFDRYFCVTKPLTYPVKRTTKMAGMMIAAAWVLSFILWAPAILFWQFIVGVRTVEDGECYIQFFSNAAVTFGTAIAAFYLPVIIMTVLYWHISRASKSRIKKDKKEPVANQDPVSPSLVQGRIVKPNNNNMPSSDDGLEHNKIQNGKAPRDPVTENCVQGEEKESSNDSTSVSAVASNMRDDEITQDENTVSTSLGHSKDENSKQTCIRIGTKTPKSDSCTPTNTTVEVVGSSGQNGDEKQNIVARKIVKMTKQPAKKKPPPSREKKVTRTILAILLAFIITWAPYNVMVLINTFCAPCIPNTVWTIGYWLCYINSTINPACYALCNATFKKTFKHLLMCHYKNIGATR
Method in brief: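 Acetylcholine titration curves were run in a radioligand binding format, without and with test ligand at 100 μM. A rightward shift of the ACh curve was taken to indicate negative allosteric modulation, and no shift to indicate orthosteric antagonism.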

[2] = biological target: Muscarinic acetylcholine receptor M2 and M4 (Homo sapiens) (UniProt P08173+P08172); experiment: Selectivity for human muscarinic M2 receptor over muscarinic M4 receptor (unknown origin); format: protein assay
[3] = biological target: T2, Muscarinic acetylcholine receptor M4 (Homo sapiens, UniProt P08173); experiment: Displacement of [3H]-NMS from muscarinic M4 receptor (unknown origin) expressed in CHO-K1 cell membranes assessed as inhibition constant by radioligand competition analysis; parameters: species or system Cell membrane
T2 sequence (P08173 whole entry): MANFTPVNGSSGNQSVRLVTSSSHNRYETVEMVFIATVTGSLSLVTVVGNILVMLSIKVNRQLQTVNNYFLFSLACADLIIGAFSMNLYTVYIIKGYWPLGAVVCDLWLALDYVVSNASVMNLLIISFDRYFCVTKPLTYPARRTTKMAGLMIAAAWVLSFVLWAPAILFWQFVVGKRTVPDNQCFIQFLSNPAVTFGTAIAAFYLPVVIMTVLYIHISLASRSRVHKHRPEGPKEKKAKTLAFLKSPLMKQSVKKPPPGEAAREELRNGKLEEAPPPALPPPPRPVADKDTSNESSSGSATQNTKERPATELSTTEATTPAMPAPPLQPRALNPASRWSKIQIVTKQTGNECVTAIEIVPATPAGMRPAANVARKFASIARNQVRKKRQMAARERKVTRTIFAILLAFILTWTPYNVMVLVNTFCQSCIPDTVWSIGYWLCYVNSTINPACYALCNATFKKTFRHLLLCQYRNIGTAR
Method in brief: (§1)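 Inhibition constants came from radioligand competition binding. Acetylcholine and atropine were included as positive controls for competitive binding. Values are given as mean ± SEM.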

[4] = biological target: Muscarinic acetylcholine receptor M3 (Homo sapiens, UniProt P20309); experiment: Displacement of [3H]-NMS from muscarinic M3 receptor (unknown origin) expressed in CHO-K1 cell membranes assessed as inhibition constant by radioligand competition analysis; parameters: species or system Cell membrane; method in brief: as §1
[5] = biological target: Muscarinic acetylcholine receptors; M1 & M2 (Homo sapiens) (UniProt P11229+P08172); experiment: Selectivity for human muscarinic M2 receptor over muscarinic M1 receptor (unknown origin); format: protein assay
[6] = biological target: T3, Muscarinic acetylcholine receptor M1 (Homo sapiens, UniProt P11229); experiment: Displacement of [3H]-NMS from muscarinic M1 receptor (unknown origin) expressed in CHO-K1 cell membranes assessed as inhibition constant by radioligand competition analysis; parameters: species or system Cell membrane; method in brief: as §1
T3 sequence (P11229 whole entry): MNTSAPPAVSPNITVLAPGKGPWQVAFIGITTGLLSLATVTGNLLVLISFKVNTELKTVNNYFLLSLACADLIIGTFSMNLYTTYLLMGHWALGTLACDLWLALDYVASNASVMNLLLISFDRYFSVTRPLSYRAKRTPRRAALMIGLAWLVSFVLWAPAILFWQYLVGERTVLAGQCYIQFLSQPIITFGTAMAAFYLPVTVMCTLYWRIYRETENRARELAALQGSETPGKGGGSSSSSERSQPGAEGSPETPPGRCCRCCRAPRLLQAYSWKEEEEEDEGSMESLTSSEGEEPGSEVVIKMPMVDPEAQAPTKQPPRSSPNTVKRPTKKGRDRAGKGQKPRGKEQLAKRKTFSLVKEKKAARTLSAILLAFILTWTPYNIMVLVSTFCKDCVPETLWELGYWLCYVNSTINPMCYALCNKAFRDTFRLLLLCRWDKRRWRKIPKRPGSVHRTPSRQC

[7] = biological target: T4, Muscarinic acetylcholine receptor M2 (Homo sapiens, UniProt P08172); experiment: Antagonist activity at human muscarinic M2 receptor expressed in CHO cells co-expressing Galpha15 assessed as inhibition of acetylcholine-induced calcium mobilization relative to acetylcholine; format: functional, cell-based
T4 sequence (P08172 whole entry): T1 sequence (whole entry)

[8] = biological target: T4, Muscarinic acetylcholine receptor M2; experiment: Displacement of [3H]-NMS from muscarinic M2 receptor (unknown origin) expressed in CHO-K1 cell membranes assessed as inhibition constant by radioligand competition analysis; parameters: species or system Cell membrane
[9] = biological target: Muscarinic acetylcholine receptors; M2 & M3 (Homo sapiens) (UniProt P20309+P08172); experiment: Selectivity for human muscarinic M2 receptor over muscarinic M3 receptor (unknown origin); format: protein assay
Sequence of Muscarinic acetylcholine receptors; M2 & M3 (Homo sapiens) (P20309 whole entry, looked up, one chain of several): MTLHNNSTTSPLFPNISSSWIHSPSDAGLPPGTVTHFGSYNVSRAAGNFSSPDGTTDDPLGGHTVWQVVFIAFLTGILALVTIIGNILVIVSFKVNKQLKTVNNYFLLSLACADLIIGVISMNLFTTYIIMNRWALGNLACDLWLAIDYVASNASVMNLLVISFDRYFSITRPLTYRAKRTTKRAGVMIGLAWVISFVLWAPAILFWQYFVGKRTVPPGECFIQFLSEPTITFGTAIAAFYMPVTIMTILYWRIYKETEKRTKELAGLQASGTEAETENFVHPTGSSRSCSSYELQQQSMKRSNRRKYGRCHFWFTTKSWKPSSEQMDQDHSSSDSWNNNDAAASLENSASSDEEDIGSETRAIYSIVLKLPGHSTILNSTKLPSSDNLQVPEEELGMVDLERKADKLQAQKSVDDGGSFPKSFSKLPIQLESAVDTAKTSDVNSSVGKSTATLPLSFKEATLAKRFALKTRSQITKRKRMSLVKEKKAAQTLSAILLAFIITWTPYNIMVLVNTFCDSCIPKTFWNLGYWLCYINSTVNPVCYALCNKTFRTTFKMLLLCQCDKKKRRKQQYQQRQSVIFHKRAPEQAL

Sequence of Muscarinic acetylcholine receptor M3 (P20309 whole entry): as the sequence (P20309 whole entry, looked up, one chain of several) above

| Activity [1] | Ratio [2] | Ki [3] | Ki [4] | Ratio [5] | Ki [6] | IC50 [7] | Ki [8] | Ratio [9] | SMILES |
| --- | --- | --- | --- | --- | --- | --- | --- | --- | --- |
| Active | 30 | 18.2 µM | > 100 µM | 8 | 4.9 µM | 0.479 µM | 0.617 µM | > 250 | O=C(CCN1CCCc2ccccc21)Nc1cccc2cccnc12 |
| Active | – | > 100 µM | > 100 µM | – | – | > 100 µM | > 100 µM | – | CC1Cc2ccccc2N1CC(=O)N1CCCCC1 (stereo not given) |
| – | – | 1.23 µM | 11 µM | – | 2.88 µM | 0.437 µM | 0.417 µM | – | O=C(CN1CCCc2ccccc21)N1CCCCC1 |
| – | – | 0.891 µM | 4.57 µM | – | 1.05 µM | 0.776 µM | 0.575 µM | – | O=C(O)C1CCCN1C(=O)CCN1CCCc2ccccc21 (stereo not given) |
| – | – | 58.9 µM | 60.3 µM | – | > 100 µM | > 100 µM | 40.7 µM | – | O=C(CN1CCCc2cnccc21)N1CCCCC1 |
| – | – | 6.31 µM | > 100 µM | – | 44.7 µM | 4.9 µM | 2.45 µM | – | CC1CCc2ccccc2N1CC(=O)N1CCCC1 (stereo not given) |
| – | – | 10.7 µM | 10.7 µM | – | 5.62 µM | 1.41 µM | 3.31 µM | – | O=C(CCN1CCCc2ccccc21)Nc1ccc(Cl)cc1 |
| – | – | 8.91 µM | 52.5 µM | – | 28.2 µM | 7.41 µM | 3.63 µM | – | CC1CCc2ccccc2N1CC(=O)N1CCCCC1 (stereo not given) |
| – | – | 17 µM | 33.1 µM | – | 23.4 µM | 15.1 µM | 13.2 µM | – | O=C(CCN1CCCc2ccccc21)N1CCC(O)CC1 |
| – | – | 4.07 µM | 26.3 µM | – | 9.33 µM | 0.339 µM | 0.912 µM | – | O=C(CCN1CCCc2ccccc21)Nc1cccc2ccccc12 |
| – | – | > 100 µM | 85.1 µM | – | 93.3 µM | > 100 µM | 43.7 µM | – | O=C(CN1CCCc2cnccc21)N1CCCC1 |
| – | – | 5.75 µM | 11.5 µM | – | 4.47 µM | 12 µM | 1.7 µM | – | O=C(CCN1CCCc2ccccc21)N1CCC1 |
| – | – | 5.25 µM | 8.51 µM | – | 6.31 µM | 3.16 µM | 3.24 µM | – | CC1CCCCN1C(=O)CCN1CCCc2ccccc21 (stereo not given) |
| – | – | 50.1 µM | > 100 µM | – | 51.3 µM | 70.8 µM | 16.6 µM | – | O=C(CCN1CCCc2ccccc21)N1CCC(O)C1 (stereo not given) |
| – | – | 8.71 µM | 25.7 µM | – | 7.59 µM | 0.977 µM | 3.31 µM | – | Cn1ccc(NC(=O)CCN2CCCc3ccccc32)n1 |
| – | – | 21.4 µM | 66.1 µM | – | 17.8 µM | 24.5 µM | 18.6 µM | – | Cc1ccc2c(c1)CCCN2CC(=O)N1CCCCC1 |
| Active | – | 74.1 µM | 79.4 µM | – | 100 µM | > 100 µM | 21.4 µM | – | CC1Cc2ccccc2N1CC(=O)N1CCCC1 (stereo not given) |
| – | – | 2.14 µM | 7.24 µM | – | 0.646 µM | 1.02 µM | 0.646 µM | – | O=C(CCN1CCCc2ccccc21)NCc1cccs1 |
